Measured values taken from ChEMBL document CHEMBL4699394, “Insights into structural and physicochemical properties required for beta-hematin inhibition of privileged triarylimidazoles” (RSC Med Chem, 2020).

Legend:
HeLa = assay: Cytotoxicity against human HeLa cells assessed as reduction in cell viability at 20 uM incubated for 48 hrs by FACS analysis; assay type: cell-based
Hemozoin = assay: Inhibition of beta-hematin formation assessed as reduction in hemozoin formation incubated for 20 hrs by NP40 detergent-mediated assay
In short: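 In vitro β-hematin formation assay buffered at acidic pH 4.8 to mimic the parasite digestive vacuole. IC50 is the mean of experiments run in technical triplicate.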

Plasmodium falciparum [1] = assay: Antimalarial activity against Plasmodium falciparum 3D7 infected in human Erythrocyte assessed as plasmodial growth at 20 uM incubated for 48 hrs by FACS analysis relative to control; assay type: functional
Plasmodium falciparum [2] = assay: Antimalarial activity against Plasmodium falciparum 3D7 infected in human Erythrocyte assessed as reduction in plasmodial growth incubated for 48 hrs by FACS analysis; assay type: functional, organism-based; details: 3D7, Erythrocyte
In short: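 Dose-response IC50 against P. falciparum 3D7. Only compounds that reduced parasite viability below 10% in a 20 μM, 48 h single-concentration screen were tested. IC50 is the mean of experiments run in technical triplicate.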

Structure (SMILES) | IC50 (Hemozoin) | IC50 (Hemozoin; read-out: IC50) [µM] | Activity (HeLa) | Activity (Plasmodium falciparum [1]) [%] | IC50 (Plasmodium falciparum [2]) [µM]
O=[N+]([O-])c1ccccc1-c1nc(-c2ccccc2)c(-c2ccccc2)[nH]1 | Not Active |  | Non-Toxic |  | 
O=[N+]([O-])c1cccc(-c2nc(-c3ccccc3)c(-c3ccccc3)[nH]2)c1 | Not Active |  | Non-Toxic |  | 
c1ccc(-c2nc(-c3ccco3)[nH]c2-c2ccccc2)cc1 |  | 401 | Non-Toxic |  | 
COc1ccccc1-c1nc(-c2ccccc2)c(-c2ccccc2)[nH]1 | Not Active |  | Non-Toxic |  | 
Clc1cccc(-c2nc(-c3ccccc3)c(-c3ccccc3)[nH]2)c1 | Not Active |  | Non-Toxic |  | 
c1ccc(-c2nc(C3CCCCC3)[nH]c2-c2ccccc2)cc1 |  | > 500 | Non-Toxic |  | 
Cc1ccccc1-c1nc(-c2ccccc2)c(-c2ccccc2)[nH]1 |  | > 500 | Non-Toxic |  | 
Fc1ccccc1-c1nc(-c2ccc(Cl)cc2)c(-c2ccccc2)[nH]1 |  | > 500 | Non-Toxic |  | 
c1ccc(-c2nc(-c3ccc4ccccc4c3)[nH]c2-c2ccccc2)cc1 | Not Active |  | Non-Toxic |  | 
Fc1ccccc1-c1nc(-c2ccccc2)c(-c2ccccc2)[nH]1 |  | > 500 | Non-Toxic |  | 
CCC(CC)c1nc(-c2ccccc2)c(-c2ccccc2)[nH]1 | Not Active |  | Non-Toxic | <10 | 11
c1ccc(-c2nc(-c3c[nH]c4ccccc34)[nH]c2-c2ccccc2)cc1 |  | 72.8 | Non-Toxic |  | 
Fc1cccc(-c2nc(-c3ccccc3)c(-c3ccccc3)[nH]2)c1 | Not Active |  | Non-Toxic |  | 
CCN(CC)CCCC(C)Nc1ccnc2cc(Cl)ccc12 (configuration not stated) [CHLOROQUINE] |  | 16.9 |  |  | 

Now from value to compound, other results behind:

IC50 (Hemozoin) | IC50 (Hemozoin; read-out: IC50) [µM] | Structure (SMILES) | Activity (HeLa) | Activity (Plasmodium falciparum [1]) [%] | IC50 (Plasmodium falciparum [2]) [µM]
Not Active |  | Clc1ccc(-c2nc(-c3ccccc3)c(-c3ccccc3)[nH]2)cc1 | Non-Toxic |  | 
 | 48.1 | COc1ccc(-c2nc(-c3ccccc3)c(-c3ccccc3)[nH]2)cc1 | Non-Toxic |  | 
 | 156 | Cc1ccc(-c2nc(-c3ccccc3)c(-c3ccccc3)[nH]2)cc1 | Non-Toxic |  | 
 | 28.8 | Clc1ccc(-c2nc(-c3ccc(Br)cc3)[nH]c2-c2ccccc2)cc1 | Non-Toxic | <10 | 8
 | 39 | Clc1ccc(-c2nc(-c3ccc(Cl)cc3)c(-c3ccccc3)[nH]2)cc1 | Non-Toxic |  | 
 | 54.2 | Brc1ccc(-c2nc(-c3ccc(Br)cc3)c(-c3ccccc3)[nH]2)cc1 | Non-Toxic |  | 
 | 28 | Fc1ccc(-c2nc(-c3ccc(Cl)cc3)c(-c3ccccc3)[nH]2)cc1 | Non-Toxic | <10 | 6.5
Not Active |  | Brc1ccc(-c2nc(-c3ccccc3)[nH]c2-c2ccc(Br)cc2)cc1 | Non-Toxic | <10 | 13
 | 20.3 | COc1ccc(-c2nc(-c3ccc(Br)cc3)c(-c3ccccc3)[nH]2)cc1 | Non-Toxic | <10 | 1.5
 | > 500 | Clc1ccc(-c2nc(-c3ccccc3)[nH]c2-c2ccccc2)cc1 | Non-Toxic |  | 
 | 294 | Brc1ccc(-c2nc(-c3ccccc3)[nH]c2-c2ccccc2)cc1 | Non-Toxic |  | 
 | 20.5 | COc1ccc(-c2nc(-c3ccc(Cl)cc3)c(-c3ccccc3)[nH]2)cc1 | Non-Toxic | <10 | 11
 | > 500 | O=[N+]([O-])c1cccc(-c2nc(-c3ccc(Cl)cc3)c(-c3ccccc3)[nH]2)c1 | Non-Toxic |  | 
 | 489 | Brc1ccc(-c2nc(-c3ccccc3)c(-c3ccccc3)[nH]2)cc1 | Non-Toxic |  | 
